According to ChEMBL document CHEMBL1137455, “Replacement of the lactone moiety on podophyllotoxin and steganacin analogues with a 1,5-disubstituted 1,2,3-triazole via ruthenium-catalyzed click chemistry” (Bioorg Med Chem, 2007):
Calls of active or inactive are those of the source. The calls are words filed in the database; no cut-off is given here.

Tests used:
Tubulin (Homo sapiens) = Tubulin (Homo sapiens) (UniProt P68371+Q9H4B7+P0DPH7+P68366+Q13509+Q71U36+P04350+Q3ZCM7+P07437+P68363+Q9BQE3+Q6PEY2+Q13885+Q9BVA1+Q9BUF5); test: Induction of tubulin depolymerization after 16 hrs; assay type: protein-complex assay
In short: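 Cells treated 16 h with tubulin-disrupting agents; proteins harvested in presence of paclitaxel to fix polymerized and unpolymerized tubulin; soluble (non-polymerized) and pellet (polymerized) fractions run on SDS-PAGE and immunoblotted with monoclonal mouse anti-tubulin antibody.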

SH-SY5Y [1] = test: Cytotoxicity against SH-SY5Y cells assessed as cell viability upto 100 uM after 48 hrs by MTT method; assay type: functional, cell-based; conditions: Homo sapiens
In short: (§1)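 SH-SY5Y human neuroblastoma cells exposed to compounds for 48 h; viability read by MTT; dose–response curves; highest concentration tested 100 μM.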

SH-SY5Y [2] = test: Cytotoxicity against SH-SY5Y cells assessed as cell viability after 48 hrs by MTT method; assay type: functional, cell-based; conditions: Homo sapiens; in short: as §1
SH-SY5Y [3] = test: Cytotoxicity against SH-SY5Y cells assessed as cell viability above 10 uM after 48 hrs by MTT method; assay type: functional, cell-based; conditions: Homo sapiens; in short: as §1

Structure (SMILES) | Activity (Tubulin (Homo sapiens)) | Activity (SH-SY5Y [1]) | IC50 (SH-SY5Y [2]) | other results
CC(=O)O[C@H]1C(=O)[C@@]2(C)[C@H]([C@H](OC(=O)c3ccccc3)[C@]3(O)C[C@H](OC(=O)[C@H](O)[C@@H](NC(=O)c4ccccc4)c4ccccc4)C(C)=C1C3(C)C)[C@]1(OC(C)=O)CO[C@@H]1C[C@@H]2O | inactive | – | – | –
COc1cc(Cc2cnnn2Cc2ccc3c(c2)OCO3)cc(OC)c1OC | – | Not toxic | – | –
COc1cc2c(c(OC)c1OC)-c1cc3c(cc1Cc1cnnn1C2)OCO3 | – | – | 1100 nM | –
COc1cc(C2c3cc4c(cc3Cn3nncc32)OCO4)cc(OC)c1OC (racemic) | Active | – | 1500 nM | –
COc1cc(Cn2nncc2Cc2ccc3c(c2)OCO3)cc(OC)c1OC | – | Not toxic | – | –
COc1cc2c(c(OC)c1OC)-c1cc3c(cc1Cn1nncc1C2)OCO3 | – | – | – | Activity (SH-SY5Y [3]): Toxic
COc1cc([C@@H]2c3cc4c(cc3[C@H](O)[C@H]3COC(=O)[C@H]23)OCO4)cc(OC)c1OC [PODOFILOX] | Active | – | 7 nM | –
COc1cc(C(O)c2cnnn2Cc2ccc3c(c2)OCO3)cc(OC)c1OC (stereo unspecified) | – | Not toxic | – | –
COc1ccc(/C=C\c2cc(OC)c(OC)c(OC)c2)cc1O | Active | – | – | –
